According to ChEMBL document CHEMBL1122519, “Bispyridinamines: a new class of topical antimicrobial agents as inhibitors of dental plaque” (1984):

Legend:
[1] = system: Actinomyces viscosus; assay: Compound is evaluated for minimal bactericidal concentration against plaque formation for Actinomyces viscosus; assay type: functional, organism-based
In short: (§1)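 Preformed in vitro plaques of S. mutans NCTC 10449 or A. viscosus M-100 were grown on ceramic hydroxylapatite under anaerobic conditions at 37 °C in sucrose-supplemented medium. Plaques were immersed for 30 min at 37 °C in compound at 0.3–20 mM, rinsed, and moved to broth containing bromocresol purple. Kill was judged by no acid production, no turbidity increase and no growth on plating at 48 h. Plaques were run in quadruplicate.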

[2] = system: Actinomyces naeslundii; assay: Compound is evaluated for plaque-bactericidal index (PBI) against Actinomyces naeslundii 631; assay type: functional
[3] = system: Actinomyces viscosus; assay: Compound is evaluated for plaque-bactericidal index (PBI) against Actinomyces viscosus M-100; assay type: functional
[4] = system: Escherichia coli; assay: Antimicrobial minimum inhibitory concentration against Escherichia coli AB1932-1; assay type: functional
In short: (§2)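 Serial twofold tube dilution in tryptose phosphate broth. Each compound was prepared as a 1000 μg/mL aqueous stock and diluted in double-strength broth, then 2×10^5 cells were added. Tubes were incubated aerobically at 37 °C for 24 h. The MIC was taken as the lowest concentration with no visible growth.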

[5] = system: Escherichia coli; assay: Minimum inhibitory concentration against Escherichia coli (Vogel); assay type: functional; in short: as §2
[6] = system: Escherichia coli; assay: Antimicrobial minimum inhibitory concentration against Escherichia coli 100/B22; assay type: functional; in short: as §2
[7] = system: Klebsiella pneumoniae; assay: Minimum inhibitory concentration against Klebsiella pneumonia 39645; assay type: functional; in short: as §2
[8] = system: Proteus mirabilis; assay: Minimum antimicrobial inhibitory concentration against Proteus mirabilis MGH-1; assay type: functional; in short: as §2
[9] = system: Pseudomonas aeruginosa; assay: Minimum antimicrobial inhibitory concentration against Pseudomonas aeruginosa MGH-2; assay type: functional; in short: as §2
[10] = system: Streptococcus mutans; assay: Compound is evaluated for the effect of saliva upon the antiplaque activity of the compound at 0% of saliva and at 0.01 percentage of compound; - = No plaque accumulation; assay type: functional, organism-based
In short: (§3)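 Hydroxylapatite plate antiplaque assay against S. mutans run for 48 h, with two 1-min exposures to aqueous compound per 24 h. Growth medium contained 0, 5 or 50% pooled human saliva (paraffin-stimulated, centrifuged, filtered, membrane-sterilized). Plaque was stained with FD&C Red No. 3 and graded none, slight or moderate. Staining potential was scored on plates run without inoculum and graded none or slight.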

[11] = system: Streptococcus mutans; assay: Compound is evaluated for the effect of saliva upon the antiplaque activity of the compound at 0% of saliva and at 0.025 percentage of compound; - = No plaque accumulation; assay type: functional, organism-based; in short: as §3
[12] = system: Streptococcus mutans; assay: Compound is evaluated for the effect of saliva upon the antiplaque activity of the compound at 0% of saliva and at 0.05 percentage of compound; - = No plaque accumulation; assay type: functional, organism-based; in short: as §3
[13] = system: Streptococcus mutans; assay: Compound is evaluated for the effect of saliva upon the antiplaque activity of the compound at 50% of saliva and at 0.01 percentage of compound; - = No plaque accumulation; assay type: functional, organism-based; in short: as §3
[14] = system: Streptococcus mutans; assay: Compound is evaluated for the effect of saliva upon the antiplaque activity of the compound at 50% of saliva and at 0.025 percentage of compound; - = No plaque accumulation; assay type: functional, organism-based; in short: as §3
[15] = system: Streptococcus mutans; assay: Compound is evaluated for the effect of saliva upon the antiplaque activity of the compound at 50% of saliva and at 0.05 percentage of compound; - = No plaque accumulation; assay type: functional, organism-based; in short: as §3
[16] = system: Streptococcus mutans; assay: Compound is evaluated for the effect of saliva upon the antiplaque activity of the compound at 0% of saliva and at 0.025 percentage of compound; - = No staining; assay type: functional, organism-based; in short: as §3
[17] = system: Streptococcus mutans; assay: Compound is evaluated for the effect of saliva upon the antiplaque activity of the compound at 0% of saliva and at 0.05 percentage of compound; + = Slight staining; assay type: functional, organism-based; in short: as §3
[18] = system: Streptococcus mutans; assay: Compound is evaluated for the effect of saliva upon the antiplaque activity of the compound at 50% of saliva and at 0.01 percentage of compound; - = No staining; assay type: functional, organism-based; in short: as §3
[19] = system: Streptococcus mutans; assay: Compound is evaluated for the effect of saliva upon the antiplaque activity of the compound at 50% of saliva and at 0.025 percentage of compound; - = No staining; assay type: functional, organism-based; in short: as §3
[20] = system: Streptococcus mutans; assay: Compound is evaluated for plaque-bactericidal index (PBI) against Streptococcus mutans 10449; assay type: functional
[21] = system: Streptococcus mutans; assay: Compound is evaluated for the inhibition of plaque-forming enzyme of Streptococcus mutans OMZ-61; assay type: functional
In short: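 S. mutans OMZ-61 was grown anaerobically at 37 °C for 24 h in glucose medium. The cell-free filtrate, adjusted to pH 5.5, served as the dextran/levan sucrase source. Reactions contained 3 μmol 14C-sucrose in citrate phosphate buffer pH 5.5 with 4% EtOH and ran 2 h at 37 °C. MeOH-insoluble polysaccharide was counted by scintillation. Compounds were tested at 50, 160 and 500 μg base/mL, with lower levels if needed, and I50 was read graphically.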

[22] = system: Staphylococcus aureus; assay: Minimum antimicrobial inhibitory concentration against Staphylococcus aureus; assay type: functional; in short: as §2
[23] = system: Streptococcus mutans; assay: Compound is evaluated for the effect of saliva upon the antiplaque activity of the compound at 50% of saliva and at 0.05 percentage of compound; + = Slight staining; assay type: functional, organism-based; in short: as §3
[24] = system: Streptococcus mutans; assay: Compound is evaluated for the effect of saliva upon the staining potential of the compound at 0% of saliva and at 0.01 percentage of compound; - = No staining; assay type: functional, organism-based; in short: as §3
[25] = system: Streptococcus mutans; assay: Compound is evaluated for minimal bactericidal concentration against plaque formation for Streptococcus mutans; assay type: functional, organism-based; in short: as §1
[26] = system: Streptococcus mutans; assay: Minimum plaque inhibitory concentration using a standard test organism, Streptococcus mutans OMZ-61; assay type: functional, organism-based
In short: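 Ceramic hydroxylapatite plates were soaked twice for 1 min each in compound at […] (aqueous), air-dried and rinsed, then hung in sucrose beef-extract medium (pH 7.0) inoculated with late-log S. mutans OMZ-61. Incubation was anaerobic at 37 °C for 24 h, and treatment plus reinoculation were repeated for a second 24 h. Plaque was stained with 1% FD&C Red No. 3 and scored visually. The value is the lowest concentration giving no plaque while medium growth matched control.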

[27] = Compound is evaluated for stain index; assay type: functional
In short: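 Ratio of the minimum concentration staining a plaque-free ceramic hydroxylapatite plate to the minimum plaque-inhibiting concentration, both run under the same conditions. Plates got two 1-min soaks (0.1–0.001%), each followed by air-drying, then a water rinse. They were then held 24 h anaerobically at 37 °C in sucrose beef-extract medium, with or without S. mutans OMZ-61, repeated once. Staining was 1-min 1% FD&C Red No. 3, scored visually.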

[28] = system: Streptococcus mutans; assay: Compound is evaluated for the growth inhibition of Streptococcus mutans OMZ-61; assay type: functional
[29] = system: Streptococcus mitis; assay: Compound is evaluated for plaque-bactericidal index (PBI) against Streptococcus mitis 90557
[30] = system: Streptococcus sanguinis; assay: Compound is evaluated for plaque-bactericidal index (PBI) against Streptococcus sanguis 10558

For `CCCCCCCCN=c1ccn(CCCCCCCCCCn2ccc(=NCCCCCCCC)cc2)cc1.Cl.Cl` [OCTENIDINE HYDROCHLORIDE], which Concentration [1] is on record?
Its Concentration is 1.6 mM.

And the PBI [2]?
The PBI was 19.2.

And the PBI [3]?
Its PBI is 19.2.

What about the MIC [4] of the same compound?
The MIC was 1 µg/mL.

And the MIC [5]?
Its MIC is 1 µg/mL.

What about the MIC [6] of the same compound?
The MIC was 1 µg/mL.

And the MIC [7]?
Its MIC is 2 µg/mL.

And the MIC [8]?
The MIC was 2 µg/mL.

And the MIC [9]?
Its MIC is 3.9 µg/mL.

What about the Plaque accum [10] of the same compound?
The Plaque accum was “No plaque accumulation”.

And the Plaque accum [11]?
The Plaque accum was “No plaque accumulation”.

What about the Plaque accum [12] of the same compound?
Its Plaque accum is “No plaque accumulation”.

What about the Plaque accum [13] of the same compound?
Its Plaque accum is “No plaque accumulation”.

And the Plaque accum [14]?
Its Plaque accum is “No plaque accumulation”.

What about the Plaque accum [15] of the same compound?
The Plaque accum was “No plaque accumulation”.

What about the Staining potential [16] of the same compound?
The Staining potential was “No staining”.

What about the Staining potential [17] of the same compound?
Its Staining potential is “No staining”.

And the Staining potential [18]?
Its Staining potential is “No staining”.

And the Staining potential [19]?
Its Staining potential is “No staining”.

What about the PBI [20] of the same compound?
The PBI was 25.6.

And the I50 [21]?
The I50 was 31 (ug of base) ml-1.

What about the MIC [22] of the same compound?
The MIC was 1 µg/mL.

What about the Staining potential [23] of the same compound?
Its Staining potential is “No staining”.

And the Staining potential [24]?
The Staining potential was “No staining”.

And the Concentration [25]?
Its Concentration is 3.2 mM.

And the Concentration [26]?
The Concentration was 0.005%.

And the Stain index [27]?
Its Stain index is 10.

And the MIC [28]?
The MIC was 1 (ug of base) ml-1.

And the PBI [29]?
The PBI was 32.

What about the PBI [30] of the same compound?
The PBI was 32.
